Assay [1] has as its target T1, Monoacylglycerol lipase ABHD6 (Homo sapiens, UniProt Q9BV23).
T1 sequence (Q9BV23 whole entry): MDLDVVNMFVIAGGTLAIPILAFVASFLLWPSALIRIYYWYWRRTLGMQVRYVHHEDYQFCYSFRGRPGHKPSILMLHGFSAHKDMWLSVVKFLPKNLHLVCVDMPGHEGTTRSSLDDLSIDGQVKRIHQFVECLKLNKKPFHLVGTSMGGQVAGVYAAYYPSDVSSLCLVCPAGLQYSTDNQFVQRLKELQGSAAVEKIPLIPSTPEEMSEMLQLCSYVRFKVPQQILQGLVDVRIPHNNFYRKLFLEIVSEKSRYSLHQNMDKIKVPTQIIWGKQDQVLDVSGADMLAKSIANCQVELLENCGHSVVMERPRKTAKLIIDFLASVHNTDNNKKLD
The assay can be described thus: Inhibition of human ABHD6 expressed in HEK293 cells assessed as reduction in glycerol production from 1-AG hydrolysis pre-incubated for 30 mins before 1-AG substrate addition and measured 90 mins post substrate addition by fluorescence method. The class given is cell-based. The method in brief:
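hABHD6-HEK293 lysates pretreated 30 min with DMSO or inhibitor, then given 1-AG (12.5 µM final). Glycerol release was followed kinetically by fluorescence (emission 590 nm). Blanks without lysate were subtracted. IC50 was taken at the 90 min time point by nonlinear fitting of dose–response curves.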

For assay [2], the target named is T2, Fatty-acid amide hydrolase 1 (Homo sapiens) (UniProt O00519).
T2 sequence (whole entry): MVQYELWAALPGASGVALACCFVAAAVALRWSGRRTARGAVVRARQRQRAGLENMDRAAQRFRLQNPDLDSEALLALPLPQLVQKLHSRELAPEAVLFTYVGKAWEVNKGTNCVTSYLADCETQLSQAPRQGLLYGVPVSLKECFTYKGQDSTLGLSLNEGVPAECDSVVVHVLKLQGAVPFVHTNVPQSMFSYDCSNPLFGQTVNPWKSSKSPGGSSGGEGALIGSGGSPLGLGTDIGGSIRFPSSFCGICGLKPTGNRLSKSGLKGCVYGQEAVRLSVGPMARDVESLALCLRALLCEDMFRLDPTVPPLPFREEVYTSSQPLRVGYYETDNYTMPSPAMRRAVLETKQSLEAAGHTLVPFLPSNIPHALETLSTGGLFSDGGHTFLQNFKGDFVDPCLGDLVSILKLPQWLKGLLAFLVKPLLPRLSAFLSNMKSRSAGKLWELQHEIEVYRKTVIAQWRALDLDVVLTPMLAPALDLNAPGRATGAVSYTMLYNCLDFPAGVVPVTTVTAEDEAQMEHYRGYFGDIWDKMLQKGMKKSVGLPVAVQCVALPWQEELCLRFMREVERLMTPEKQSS
The assay can be described thus: Inhibition of human FAAH expressed in COS7 cell membranes at 10 uM pre-incubated for 10 mins before [3H]-AEA substrate addition by liquid scintillation counting. The settings on record: COS-7.

Assay [3] concerns the target T3, Fatty-acid amide hydrolase 1 (Mus musculus) (UniProt O08914).
T3 sequence (whole entry): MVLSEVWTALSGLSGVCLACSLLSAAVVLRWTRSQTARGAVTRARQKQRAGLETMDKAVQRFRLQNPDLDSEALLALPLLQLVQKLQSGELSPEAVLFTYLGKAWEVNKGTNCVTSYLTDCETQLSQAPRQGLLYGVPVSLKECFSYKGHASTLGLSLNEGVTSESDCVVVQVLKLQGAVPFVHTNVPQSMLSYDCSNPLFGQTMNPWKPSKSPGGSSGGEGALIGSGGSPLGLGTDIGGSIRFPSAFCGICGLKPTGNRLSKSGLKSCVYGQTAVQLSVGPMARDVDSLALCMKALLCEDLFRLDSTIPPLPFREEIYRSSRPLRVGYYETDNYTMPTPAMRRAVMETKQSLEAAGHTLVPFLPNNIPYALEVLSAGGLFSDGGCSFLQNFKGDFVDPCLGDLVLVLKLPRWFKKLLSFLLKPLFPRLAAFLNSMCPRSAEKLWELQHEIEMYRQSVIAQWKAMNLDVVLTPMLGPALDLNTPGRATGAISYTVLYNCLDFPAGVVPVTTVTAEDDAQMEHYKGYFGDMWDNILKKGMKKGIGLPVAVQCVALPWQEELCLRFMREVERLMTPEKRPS
The experiment in a line: Inhibition of FAAH in mouse whole brain membranes at 10 uM incubated for 1 hr by TAMRA-FP probe based competitive activity-based protein profiling assay. To be noted: Membrane. In kind it is cell membranes. The method in brief:
(§1)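 Competitive ABPP on mouse brain membranes (100 µg) treated 1 h with DMSO or inhibitor. TAMRA-FP labelling then ran 1 h at RT (final probe 2 µM). Reaction was quenched with gel loading buffer and proteins resolved by 10% SDS–PAGE for fluorescent band read-out. WWL70 located the ABHD6 band. Gels are representative of two experiments.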

Assay [4] concerns the target T4, Lysophosphatidylserine lipase ABHD12 (Homo sapiens) (UniProt Q8N2K0).
T4 sequence (whole entry): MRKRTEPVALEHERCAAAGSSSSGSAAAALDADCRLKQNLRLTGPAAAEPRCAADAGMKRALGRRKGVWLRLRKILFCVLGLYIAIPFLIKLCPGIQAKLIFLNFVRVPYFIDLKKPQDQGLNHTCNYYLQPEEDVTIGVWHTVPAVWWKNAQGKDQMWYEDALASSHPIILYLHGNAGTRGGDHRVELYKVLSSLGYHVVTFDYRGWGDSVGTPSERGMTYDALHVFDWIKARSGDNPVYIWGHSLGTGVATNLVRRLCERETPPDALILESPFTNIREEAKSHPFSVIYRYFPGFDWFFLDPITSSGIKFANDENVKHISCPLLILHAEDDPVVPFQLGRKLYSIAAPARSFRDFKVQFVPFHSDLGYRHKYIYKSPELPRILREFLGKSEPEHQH
The experiment in a line: Inhibition of human ABHD12 expressed in HEK293 cells assessed as remaining enzyme activity at 1 uM pre-incubated for 10 mins before 2-AG substrate addition by HPLC method. The class given is cell-based.

Assay [5] addresses T5, Monoglyceride lipase (Mus musculus) (UniProt O35678).
T5 sequence (whole entry): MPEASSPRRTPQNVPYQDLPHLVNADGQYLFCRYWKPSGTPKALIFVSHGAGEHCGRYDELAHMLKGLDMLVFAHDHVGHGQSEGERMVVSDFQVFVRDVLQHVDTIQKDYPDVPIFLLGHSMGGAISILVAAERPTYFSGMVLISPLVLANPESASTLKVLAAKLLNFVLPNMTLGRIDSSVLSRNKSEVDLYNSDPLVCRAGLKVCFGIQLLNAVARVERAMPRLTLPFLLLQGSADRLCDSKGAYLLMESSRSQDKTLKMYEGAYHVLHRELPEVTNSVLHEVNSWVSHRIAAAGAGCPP
The experiment in a line: Inhibition of MAGL in mouse whole brain membranes at 10 uM incubated for 1 hr by TAMRA-FP probe based competitive activity-based protein profiling assay. The class given is cell membranes. The settings on record: Membrane. The method in brief: as §1

The values below come from ChEMBL document CHEMBL3612019, “Revisiting 1,3,4-Oxadiazol-2-ones: Utilization in the Development of ABHD6 Inhibitors” (Bioorg Med Chem, 2015).

Each structure is given as a SMILES string. Calls of active or inactive are those of the source. The calls are words filed in the database; no cut-off is given here.

A word on the IC50: it is the concentration that inhibits the measured activity by half. Usually inhibition stands for the drop in the measured response relative to a control, in per cent.

In the case of `Nc1cccc(Cn2nc(Oc3ccccc3)oc2=O)c1`, the IC50 in assay [1] was 73 nM. The compound further displayed an inhibition in assay [2] of 25%. Further, the inhibition entry in assay [3] and in assay [5] was “Active” throughout. Moreover, the inhibition result in assay [4] was “inactive”.
Take `COc1nn(Cc2cccc(N)c2)c(=O)o1`: the IC50 in assay [1] was found to be 216 nM. Moreover, in assay [2], the inhibition amounted to 18%. Moreover, the inhibition entry in assay [3], in assay [4] and in assay [5] was “inactive” each time.
